“Also recorded” adds a separate entry of the source. Positions of bridges follow the written chain, without caps; N, C: chain ends. Non-standard residues stand in square brackets, D forms with d. Residues, ends and D or L forms follow the SMILES beside them. *: point of attachment. DTPA = O=C(O)CN(CCN(CC(=O)O)CC(=O)O)CCN(CC(=O)O)CC(=O)*; dPen = CC(C)(S)[C@@H](N)C(=O)O
Key:
[1] = test system: Hek293 cells expressing MC4R and/or CCK2R; assay: Cytotoxicity, celltiter-Glo luminescent cell viability assay; format: cell-based, human; settings: 1 μM, dual receptor expressing (target) cells, 24 and 48 h
[2] = test system: Hek293/MC4R/CCK2R cells; assay: Cell fluorescence imaging of Cy5 labeled ligand binding and internalization; format: cell-based, human
Procedure, shortened: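 Live stable Hek293/MC4R/CCK2R cells on coverslips were held in a 37°C stage chamber. Cells were incubated with 0.8 nM Cy5-tagged heterobivalent ligand (15 sec, or 3 min in the legend) and rinsed with ligand-free medium. Images were taken immediately and 7 min later by CCD camera, with Cy5 excitation at 640 nm (20 nm bandpass) and emission at 690 nm (30 nm filter).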

[3] = target: human delta-opioid receptor (δOR) (Homo sapiens, UniProt P41143); settings: saturation binding to δOR in CHO/MC4R/δOR cells
Sequence of human delta-opioid receptor (δOR) (P41143 whole entry): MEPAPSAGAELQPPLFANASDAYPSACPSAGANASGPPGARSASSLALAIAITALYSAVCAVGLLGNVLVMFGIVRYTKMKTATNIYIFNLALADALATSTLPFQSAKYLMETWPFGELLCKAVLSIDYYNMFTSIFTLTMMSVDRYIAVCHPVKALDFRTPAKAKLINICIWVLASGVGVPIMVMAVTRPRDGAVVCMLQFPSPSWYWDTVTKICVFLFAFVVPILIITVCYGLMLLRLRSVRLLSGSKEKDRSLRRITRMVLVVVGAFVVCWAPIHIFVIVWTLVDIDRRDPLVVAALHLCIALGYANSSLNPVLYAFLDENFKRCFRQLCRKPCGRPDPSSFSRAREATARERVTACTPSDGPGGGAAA

In the case of cholecystokinin-8 [CCK], the cell viability [1] is reported as “reduced viability; also recorded: toxicity”.

In the case of “Ac-MSH7-PEGO-[Pro-Gly]3-Lys(Cy5)-PEGO-CCK6-NH2”, the “internalization of receptor/ligand complex” value ([2]; by 10 minutes, no significant loss of ligand on adding CCK ligand 50 μM) is reported as “substantially internalized” and the “binding to the cell surface (Cy5 fluorescence)” value ([2]; immediately following incubation, 15 sec with 0.8 nM) is reported as “significant binding to the cell surface”.

With `CC1(C)SSC[C@@H](C(=O)N[C@@H](Cc2ccccc2)C(=O)N[C@@H](CCCCNC(=O)CN(CCN(CCN(CC(=O)O)CC(=O)O)CC(=O)O)CC(=O)O)C(N)=O)NC(=O)[C@H](Cc2ccccc2)NC(=O)CNC(=O)[C@@H]1NC(=O)[C@@H](N)Cc1ccc(O)cc1` [Eu-DPLCE, H-Tyr-c[DPen-Gly-Phe-Cys]-Phe-Lys(Eu-(DTPA))-NH2] (H-Y[dPen]GFCFK(DTPA)-NH2; disulfide 2-5) the Bmax [3] was 24,000 ± 2,000 AFU.

Reference: PMC3662534 (Molecular cancer therapeutics, 2009)
